Published values collected from several papers.
Lines come from different studies, so protocols differ.
Target: Death-associated protein kinase 2 (DAPK2, Homo sapiens, UniProt Q9UIK4)

| Compound | observed | technique | concentration | remaining binding [%] |
| --- | --- | --- | --- | --- |
| CCN1CCN(Cc2ccc(C(=O)Nc3ccc(C)c(Oc4ccc5c(c4)CC(=O)N5)c3)cc2C(F)(F)F)CC1 | binding | competition with immobilised ligand | 1 µM | 100 |
| CN(c1nccc(-c2cnn3ncccc23)n1)C1CC1 | binding | – | 1 µM | 76 |
| FC(F)(F)Oc1cccc(-c2cnc3ccc(-c4ccncc4)nn23)c1 | cell-free assay | competition with immobilised ligand | 5 µM | 66 |
| Nc1c(C(=O)NCc2ccc(C(=O)NCCCC3CCCCC3)cc2)cnn1-c1ccccc1 | cell-free assay | competition with immobilised ligand | 0.1 µM | 100 |
| O=C(c1ccc(Nc2ncc(Cl)c(-c3cc4ccccc4s3)n2)cc1)N1CCC(N2CCCC2)CC1 | binding | competition with immobilised ligand | 1 µM | 20 |
| Nc1ncc2c(n1)-c1c([nH]c3ccc(C#CC4CC4)cc13)CCCC2 | binding | competition with immobilised ligand | 1 µM | 100 |
| Cc1cnn2ncc(-c3ccnc(N(C)C)n3)c2c1 | binding | – | 1 µM | 87 |
| Cc1c(NC(=O)c2cc(C(N)=O)nc3cc(F)ccc23)c(C(F)(F)F)nn1Cc1ccc(C#N)cc1 | cell-free assay | competition with immobilised ligand | 1 µM | 99 |
| CN(C)c1nccc(-c2cnn3ncccc23)n1 | binding | – | 1 µM | 90 |
| CC(=O)C1=C(C)N(c2cccc(C(F)(F)F)c2)C(=O)N[C@@H]1c1ccc(C#N)nc1 | cell-free assay | competition with immobilised ligand | 1 µM | 79.2 |
| O=C(NCC1CCOCC1)c1n[nH]cc1NC(=O)c1c(F)cccc1F | binding | competition with immobilised ligand | 1 µM | 95 |
| O=C(NCCCN1CCOCC1)c1ccc(Nc2ncc(Cl)c(-c3ccc(Cl)s3)n2)cc1 | binding | competition with immobilised ligand | 1 µM | 38 |
| N[C@@H]1CCN(c2nccc(-c3cnn4ncccc34)n2)C1 | binding | – | 1 µM | 100 |
| Cn1nc(C(F)(F)F)cc1-c1cnc(N2CCc3cc(S(=O)(=O)Nc4c(F)cc(Cl)cc4F)cc(N4CCCC4=O)c32)nc1 | cell-free assay | competition with immobilised ligand | 1 µM | 94 |
| CN(C)c1ncc(F)c(-c2cnn3ncccc23)n1 | binding | – | 1 µM | 69 |
| c1cncc(-c2cccc(Nc3nccc(NC4CCCCC4)n3)c2)c1 | binding | competition with immobilised ligand | 10 µM | 84 |
| C[C@@H](c1ccc(-n2cnc3c(N)ncnc32)cc1)N1CCc2nn(C)c(Cc3ccccc3)c2C1=O | binding | competition with immobilised ligand | 0.1 µM | 100 |
| COc1cnc(Nc2cccc(S(N)(=O)=O)c2)nc1N1CCN(c2ccccc2)C(=O)C1 | binding | competition with immobilised ligand | 1 µM | 100 |
| CS(=O)(=O)N1CCCC(NC(=O)[C@H](CCC2CCCCC2)NC(=O)c2ccc(CNc3ncnc4c3nnn4-c3ccccc3)cc2)C1 (stereo partly shown) | cell-free assay | competition with immobilised ligand | 0.1 µM | 90 |
| C[C@H]1CCN(c2nccc(-c3cnn4ncccc34)n2)C1 | binding | – | 1 µM | 72 |
| O=C(c1ccc(Nc2ncc(Cl)c(-c3ccc(Cl)s3)n2)cc1)N1CCC(N2CCCC2)CC1 | binding | competition with immobilised ligand | 1 µM | 29 |
| CN(C)C(=O)Cn1cc(-c2nc(C3(c4ccc(-c5cnc(N)nc5)cc4)CC3)no2)cn1 | cell-free assay | competition with immobilised ligand | 1 µM | 86 |
